≈ marks a conversion by molar mass, not a printed value. Calls of active or inactive are those of the source. The rule behind the calls is not given here.
What was measured:
[1] = test system: DNA; test: Binding affinity to calf thymus DNA at 5:1 DNA to compound ratio by spectrophotometric analysis (reference value: 59.5 degC); type: nucleic-acid assay; settings: Bos taurus
[2] = test system: Vaccinia virus; test: Antiviral activity against Vaccinia virus infected in HEL cells assessed as inhibition of virus-induced cytopathicity; type: functional, organism-based; settings: Orthopoxvirus vaccinia
Method in brief: (§1)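 Confluent monolayers in 96-well plates were inoculated with 100 CCID50 of virus in the presence of varying concentrations of compound. Read-out was inhibition of virus-induced cytopathicity, compared with untreated infected cultures. Cytotoxicity was judged microscopically or by MTT viability staining.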

[3] = test system: Ferriprotoporphyrin IX; test: Binding affinity to monomeric Fe(III)PPIX at pH 5.6
Method in brief: (§2)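 UV-vis titration of monomeric Fe(III)PPIX (2.4 μM) with stepwise additions of compound (0−69 μM, in DMSO), in aqueous DMSO. Buffer was 0.02 M HEPES at pH 7.4 or 0.02 M MES at pH 5.6. Decrease of the Soret band at 402 nm was followed. Association constants were calculated from the titration curves. Stoichiometry was taken from Job's plot.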

[4] = test system: Coxsackievirus B4; test: Antiviral activity against Coxsackievirus B4 infected in human HeLa cells assessed as inhibition of virus-induced cytopathicity; type: functional, organism-based
Method in brief: (§3)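 Confluent monolayers (HEL, Vero, HeLa or CrFK, as applicable) were inoculated with 100 CCID50 of virus, with 1 CCID50 being the dose that infects 50% of cultures. Infection ran in the presence of varying compound concentrations. Inhibition of virus-induced cytopathicity was scored against infected cultures left untreated.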

[5] = test system: Human respirovirus 3; test: Antiviral activity against parainfluenza virus 3 infected in African green monkey Vero cells assessed as inhibition of virus-induced cytopathicity; type: functional, organism-based; method in brief: as §3
[6] = Selectivity index, ratio of CC50 for cat CRFK cells to IC50 for chloroquine-resistant asexual erythrocytic stage of Plasmodium falciparum Dd2; type: functional
Method in brief: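 Ratio of CRFK CC50 (μM) to Dd2 IC50 […]. CC50 is the 50% cytotoxic concentration in feline kidney CRFK cells, measured as cell viability by colorimetric formazan-based MTS assay. Dd2 IC50 is from the parasite LDH growth-inhibition assay.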

[7] = test system: Punta Toro virus; test: Antiviral activity against Punta Toro virus infected in African green monkey Vero cells assessed as inhibition of virus-induced cytopathicity; type: functional, organism-based; method in brief: as §3
[8] = test system: HEL; test: Cytotoxicity against HEL cells assessed as alteration of cell morphology by microscopic analysis; type: cell-based; settings: human
Method in brief: (§4)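 Cells (Vero, HEL, MDCK or HeLa) were exposed to a range of sample concentrations. The value reported is the concentration required to cause a microscopically detectable alteration of normal cell morphology.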

[9] = test system: Human betaherpesvirus 5; test: Antiviral activity against Cytomegalovirus Davis infected in HEL cells assessed as inhibition of virus-induced cytopathicity; type: functional, organism-based
[10] = test system: Plasmodium falciparum; test: Antiplasmodial activity against chloroquine-resistant asexual erythrocytic stage of Plasmodium falciparum Dd2 assessed as parasite growth inhibition by lactate dehydrogenase assay; type: functional, organism-based
Method in brief: (§5)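 Parasite lactate dehydrogenase assay (modified Makler method). Samples held as 20 mg/mL stocks in DMSO, diluted on test day. Full dose-response: starting at 10 μg/mL, 2-fold serial dilution in complete medium over 10 concentrations down to 0.02 μg/mL. Chloroquine, artesunate and MMV390048 served as references. IC50 from nonlinear dose-response curve fitting; mean of three independent experiments.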

[11] = test system: Heme; test: Binding affinity to heme assessed as inhibition of beta-hematin formation at 1.2 equiv after 1 hr by FT-IR spectroscopic analysis
[12] = test system: Sindbis virus; test: Antiviral activity against Sindbis virus infected in African green monkey Vero cells assessed as inhibition of virus-induced cytopathicity; type: functional, organism-based
[13] = test system: Escherichia coli; test: Binding affinity to Escherichia coli pUC18 DNA by fluorescence spectrophotometric analysis
Method in brief: (§6)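 Steady-state fluorescence titration at ambient temperature, with excitation at 330 nm and emission at 376 nm. […] Binding constant derived from the emission changes.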

[14] = test system: DNA; test: Binding affinity to calf thymus DNA by fluorescence spectrophotometric analysis; type: nucleic-acid assay; settings: Bos taurus; method in brief: as §6
[15] = test system: Ferriprotoporphyrin IX; test: Binding affinity to monomeric Fe(III)PPIX by 1H NMR spectra analysis
[16] = test system: MDCK; test: Cytotoxicity against MDCK cells assessed as alteration of cell morphology by microscopic analysis; type: cell-based, Canis lupus familiaris; settings: dog; method in brief: as §4
[17] = Cytotoxicity against human HeLa cells assessed as alteration of cell morphology by microscopic analysis; type: cell-based; settings: read-out: MIC; method in brief: as §4
[18] = test system: Plasmodium falciparum; test: Potency index, ratio of chloroquine IC50 to compound IC50 for chloroquine-resistant asexual erythrocytic stage of Plasmodium falciparum Dd2; type: functional
[19] = n-octanol-PBS buffer distribution coefficient, log D of the compound at pH 7.4 after 24 hrs by HPLC analysis; type: physicochemical
[20] = test system: Human alphaherpesvirus 3; test: Antiviral activity against Varicella-zoster virus infected in HEL cells assessed as inhibition of virus-induced cytopathicity; type: functional, organism-based
[21] = test system: Respiratory syncytial virus; test: Antiviral activity against Respiratory syncytial virus infected in human HeLa cells assessed as inhibition of virus-induced cytopathicity; type: functional, organism-based; method in brief: as §3
[22] = test system: Vesicular stomatitis virus; test: Antiviral activity against Vesicular stomatitis virus infected in HEL cells assessed as inhibition of virus-induced cytopathicity; type: functional, organism-based; method in brief: as §1
[23] = test system: Human alphaherpesvirus 2; test: Antiviral activity against HSV-2 G infected in HEL cells assessed as inhibition of virus-induced cytopathicity; type: functional, organism-based; settings: strain G; method in brief: as §3
[24] = test system: Plasmodium falciparum; test: Antiplasmodial activity against chloroquine-sensitive asexual erythrocytic stage of Plasmodium falciparum D10 assessed as parasite growth inhibition by lactate dehydrogenase assay; type: functional, organism-based; method in brief: as §5
[25] = Aqueous solubility of the compound in PBS buffer at pH 7.4 after 24 hrs by HPLC analysis; type: physicochemical; settings: pH 7.4, 24 h
[26] = test system: Ferriprotoporphyrin IX; test: Binding affinity to monomeric Fe(III)PPIX at pH 7.4; method in brief: as §2
[27] = test system: Coxsackievirus B4; test: Antiviral activity against Coxsackievirus B4 infected in African green monkey Vero cells assessed as inhibition of virus-induced cytopathicity; type: functional, organism-based; method in brief: as §3
[28] = test system: Heme; test: Binding affinity to mu-oxodimeric heme at pH 5.8
Method in brief: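 μ-Oxo dimer heme (10 μM) in 20 mM phosphate buffer, pH 5.8, titrated stepwise with compound (0.3−16 μM). Decrease in absorbance at 362 nm was monitored, and the binding constant was calculated from the titration curve.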

[29] = test system: Feline coronavirus; test: Antiviral activity against Feline coronavirus infected in cat CRFK cells assessed as inhibition of virus-induced cytopathicity; type: functional, organism-based; method in brief: as §3
[30] = test system: Influenza A virus H3N2; test: Antiviral activity against Influenza A virus H3N2 infected in MDCK cells assessed as inhibition of virus-induced cytopathicity; type: functional, organism-based; method in brief: as §1
[31] = test system: Vero; test: Cytotoxicity against African green monkey Vero cells assessed as alteration of cell morphology by microscopic analysis; type: cell-based; settings: chlorocebus sabaeus; method in brief: as §4
[32] = test system: Influenza A virus; test: Antiviral activity against influenza A virus H1N1 infected in MDCK cells assessed as inhibition of virus-induced cytopathicity; type: functional, organism-based; method in brief: as §1
[33] = test system: Human betaherpesvirus 5; test: Antiviral activity against Cytomegalovirus AD169 infected in HEL cells assessed as inhibition of virus-induced cytopathicity; type: functional, organism-based
[34] = Cytotoxicity against cat CRFK cells assessed as cell viability by MTS assay; type: cell-based, Felis catus
Method in brief: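 CRFK cells were exposed to varying sample concentrations. Cell viability was measured with the colorimetric formazan-based MTS assay, and the 50% cytotoxic concentration (CC50) was derived from it.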

[35] = test system: Vesicular stomatitis virus; test: Antiviral activity against Vesicular stomatitis virus infected in human HeLa cells assessed as inhibition of virus-induced cytopathicity; type: functional, organism-based; method in brief: as §1
[36] = test system: Human alphaherpesvirus 1; test: Antiviral activity against thymidine kinase-negative acyclovir-resistant HSV-1 KOS infected in HEL cells assessed as inhibition of virus-induced cytopathicity; type: functional, organism-based; method in brief: as §1
[37] = test system: Felid alphaherpesvirus 1; test: Antiviral activity against Feline herpesvirus infected in cat CRFK cells assessed as inhibition of virus-induced cytopathicity; type: functional, organism-based; method in brief: as §3
[38] = test system: Ferriprotoporphyrin IX; test: Binding affinity to monomeric Fe(III)PPIX at 5 umol by mass spectra analysis
Method in brief: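 Solution-phase mass spectra were recorded after adding monomeric heme (5 μmol) to the compound (5 μmol) in 40% aqueous DMSO. The region between 1008 and 1024 Da was examined for adduct signals.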

[39] = test system: DNA; test: Binding affinity to calf thymus DNA assessed as hypochromic shift at 66.6 uM after 5 mins by UV-spectrophotometric analysis; type: nucleic-acid assay; settings: Bos taurus
[40] = Solubility of the compound in octanol at pH 7.4 by HPLC analysis; type: physicochemical
[41] = test system: Mammalian orthoreovirus 1; test: Antiviral activity against Reovirus 1 infected in African green monkey Vero cells assessed as inhibition of virus-induced cytopathicity; type: functional, organism-based; method in brief: as §3
[42] = test system: Human alphaherpesvirus 1; test: Antiviral activity against HSV-1 KOS infected in HEL cells assessed as inhibition of virus-induced cytopathicity; type: functional, organism-based; method in brief: as §3
[43] = test system: DNA; test: Binding affinity to calf thymus DNA at 5:1 DNA to compound ratio by spectrophotometric analysis; type: nucleic-acid assay; settings: Bos taurus
[44] = test system: HeLa; test: Cytotoxicity against human HeLa cells assessed as growth inhibition by MTT assay; type: cell-based

Clc1ccc2c(NCCCNc3nccc(N4CCCCC4)n3)ccnc2c1
Tm [1]: 67.8 °C | inhibition [2]: inactive | log Ks [3]: 4.59 | inhibition [4]: inactive | inhibition [5]: inactive | Ratio CC50/IC50 [6]: 228 | inhibition [7]: inactive | Activity [8]: Non-toxic | inhibition [9]: inactive | IC50 [10]: 0.043 µM | inhibition [11]: Active | inhibition [12]: inactive | log Ks [13]: 3.99 | log Ks [14]: 3.64 | Activity [15]: Active | Activity [16]: Non-toxic | MCC [17]: 100 µM | Ratio IC50 [18]: 3.2 | logD at 24 h [19]: 0.845 | inhibition [20]: inactive | inhibition [21]: inactive | inhibition [22]: inactive | inhibition [23]: inactive | IC50 [24]: 0.0226 µM | solubility [25]: 0.25 µM (≈ 0.0992 µg/mL) | log Ks [26]: 4.63 | inhibition [27]: inactive | log Ks [28]: 5.84 | inhibition [29]: inactive | inhibition [30]: inactive | Activity [31]: Non-toxic | inhibition [32]: inactive | inhibition [33]: inactive | CC50 [34]: 9.8 µM | inhibition [35]: inactive | inhibition [36]: inactive | inhibition [37]: inactive | Activity [38]: Active | Activity [39]: 23% | solubility [40]: 1.74 µM (≈ 0.691 µg/mL) | inhibition [41]: inactive | inhibition [42]: inactive

CCN(CC)CCCC(C)Nc1ccnc2cc(Cl)ccc12 (stereo not given) [CHLOROQUINE PHOSPHATE]
Activity [43]: Active | IC50 [44]: 30 µM

Clc1ccc2c(NCCCNc3nccc(N4CCNCC4)n3)ccnc2c1
inhibition [2]: inactive | inhibition [4]: inactive | inhibition [5]: inactive | Ratio CC50/IC50 [6]: 36 | inhibition [7]: inactive | inhibition [9]: inactive | IC50 [10]: 2 µM | inhibition [12]: inactive | MCC [17]: 100 µM | logD at 24 h [19]: 0.102 | inhibition [20]: inactive | inhibition [21]: inactive | inhibition [22]: inactive | inhibition [23]: inactive | IC50 [24]: 0.113 µM | solubility [25]: 0.6 µM (≈ 0.239 µg/mL) | inhibition [27]: inactive | inhibition [29]: inactive | inhibition [30]: inactive | inhibition [32]: inactive | inhibition [33]: inactive | CC50 [34]: 74 µM | inhibition [35]: inactive | inhibition [36]: inactive | inhibition [37]: inactive | solubility [40]: 0.75 µM (≈ 0.298 µg/mL) | inhibition [41]: inactive | inhibition [42]: inactive

Clc1ccc2c(NCCCNc3nccc(N4CCCC4)n3)ccnc2c1
inhibition [2]: inactive | inhibition [4]: inactive | inhibition [5]: inactive | Ratio CC50/IC50 [6]: 327 | inhibition [7]: inactive | inhibition [9]: inactive | IC50 [10]: 0.151 µM | inhibition [12]: inactive | MCC [17]: 100 µM | logD at 24 h [19]: 0.756 | inhibition [20]: inactive | inhibition [21]: inactive | inhibition [22]: inactive | inhibition [23]: inactive | IC50 [24]: 0.0287 µM | solubility [25]: 0.22 µM (≈ 0.0842 µg/mL) | inhibition [27]: inactive | inhibition [29]: inactive | inhibition [30]: inactive | inhibition [32]: inactive | inhibition [33]: inactive | CC50 [34]: 49 µM | inhibition [35]: inactive | inhibition [36]: inactive | inhibition [37]: inactive | solubility [40]: 1.25 µM (≈ 0.479 µg/mL) | inhibition [41]: inactive | inhibition [42]: inactive

From ChEMBL document CHEMBL3112527, “Quinoline-pyrimidine hybrids: synthesis, antiplasmodial activity, SAR, and mode of action studies” (J Med Chem, 2014)
